An excerpt weighted towards active compounds, which were near 2.6% of everything screened.
VLA-4 inh – inhibition in a human VLA-4 binding assay; VLA-4 expressing cells, ligand binding flow cytometry; inhibition, % (about 7 µM as worked out from the volumes in the protocol); 330,000 compounds, 0.2% hits; AID 2557; in the data active means inhibition above about 50%
Rce1 inh – blocks yeast Ras-converting enzyme. yeast membranes, quenched prenylated peptide cleavage fluorescence. Q03530. calls only. AID 2563. 290,000 compounds, 0.27% hits;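 active means fall in fluorescence gain of 50% or more versus controls, with final raw signal at or below 3038400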
Target sequence (Q03530 whole entry, looked up): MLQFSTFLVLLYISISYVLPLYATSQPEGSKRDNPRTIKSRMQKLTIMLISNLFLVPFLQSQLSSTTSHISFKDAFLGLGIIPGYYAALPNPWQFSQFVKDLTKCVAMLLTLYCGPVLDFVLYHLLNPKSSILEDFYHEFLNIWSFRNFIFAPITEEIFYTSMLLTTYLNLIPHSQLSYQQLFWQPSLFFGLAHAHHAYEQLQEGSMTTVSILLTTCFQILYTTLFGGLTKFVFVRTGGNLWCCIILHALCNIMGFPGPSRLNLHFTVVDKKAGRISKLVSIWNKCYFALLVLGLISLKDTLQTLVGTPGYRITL
TAAR1 antagonist – human TAAR1 antagonism. inhibition, % at 3 µM. AID 624466. 360,000 compounds, 1.5% hits. CHO RD-HGA16 TAAR1, Fluo-8 calcium fluorescence, antagonist;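 active means inhibition above a per-plate cutoff, the mean inhibition of test compounds on that plate plus 3 SD, cut at about 49% in these data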
Target sequence (Q96RJ0 whole entry, looked up): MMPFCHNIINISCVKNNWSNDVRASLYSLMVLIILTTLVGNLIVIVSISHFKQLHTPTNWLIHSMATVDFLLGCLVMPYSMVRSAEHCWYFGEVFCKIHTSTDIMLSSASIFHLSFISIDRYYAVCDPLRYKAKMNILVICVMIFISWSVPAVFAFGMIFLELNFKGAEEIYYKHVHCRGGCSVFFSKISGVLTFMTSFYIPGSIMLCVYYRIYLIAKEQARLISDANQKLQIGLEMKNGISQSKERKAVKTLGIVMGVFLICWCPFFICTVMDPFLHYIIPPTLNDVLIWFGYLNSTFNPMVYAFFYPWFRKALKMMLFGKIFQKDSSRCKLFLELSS
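Material: CHO RD-HGA16 cells bearing hTAAR1; compound dosing: one-point dosing, 3 µM nominal final; schedule: dye loading 75 min at 37 °C, then 30 min room temperature; measured by: calcium fluorescence with Fluo-8; control set: vehicle and agonist controls; replication: n of 1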
TAAR1 agonist – human TAAR1 agonism; Q96RJ0; CHO RD-HGA16 TAAR1, Fluo-8 calcium fluorescence; vehicle wells 0%, saturating PEA agonist 100%; activation, % at 3 µM; 360,000 compounds, 0.99% hits; AID 624467;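 active means activation above the mean activation of all test compounds in the run plus 3 SD, cut at about 38% in these data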
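System: CHO-derived RD-HGA16 cells with stable Gα16 and human TAAR1. Times: 17-24 h plating, Fluo-8 75 min 37 °C, 30 min RT. Measured by: calcium-sensitive Fluo-8 signal, excitation 470-495, emission 515-575 nm. Read-out basis: % activation relative to PEA EC100 response. Control set: DMSO and PEA EC100. Repeats: no replicates (n 1).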
Platelet DG rel – modulates dense granule release in human platelets; human platelet-rich plasma, SFLLRN dense granule ATP release, luminescence; inhibition, %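 (compounds screened at 7.5 µM in platelet-rich plasma)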; 300,000 compounds, 0.22% hits;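 active means mean replicate score, as percent of positive control, at or above 50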
Hits are given with their value; i = inactive; nt = no result given; + = active, no number.

SMILES	VLA-4 inh	Rce1 inh	TAAR1 antagonist	TAAR1 agonist	Platelet DG rel
CC1=C(C(=O)OCC(Cl)(Cl)Cl)N2C(=O)C(NC(=O)Cc3ccccc3)C2SC1 (centres undefined)	i	i	61	i	i
CC1(C)CC(=O)C=C(c2ccc(-c3ccc(OC(F)(F)F)cc3)cc2)C1=O	nt	nt	i	i	nt
C=CCn1c(SCCC)nc(O)cc1=O	i	i	i	61	i
Brc1ccc(N=Nc2ccc3ccccc3n2)cc1	i	i	i	i	69
CCN(CC)C(=O)c1cccc(NC(=O)c2cc(-c3ccccn3)nc3ccccc23)c1	i	nt	48.8	i	nt
CCOC(=O)c1ccc(-n2nc(C)cc2C)cc1	i	i	i	i	i
O=C(COC(=O)c1ccc(Cl)c(S(=O)(=O)N2CCCCCC2)c1)Nc1ccccc1	i	i	53	i	i
CCOC(=O)C1=NN(C(=O)Cc2ccccc2)C(O)(c2ccc(Cl)cc2)C1 (centres undefined)	i	i	i	i	i
O=C(NCCc1ccccc1)C(=O)NCC1OCCCN1S(=O)(=O)c1cc(F)ccc1F (centres undefined)	i	i	i	40.2	i
Cc1ccc(N2C(=O)c3cccc4c(C(=O)O)ccc(c34)C2=O)cc1	i	i	i	i	i
NC(=O)c1ccc(NC(=O)COC(=O)c2cc3ccccc3cc2O)cc1	i	nt	i	i	nt
O=C1CCC(C(=O)Nc2cccc(Br)c2)N1 (centres undefined)	i	i	i	i	i
COc1cc(/C=N/NC(N)=O)ccc1OCC(=O)N1C(C)CCCC1C (centres undefined)	i	i	i	i	62.3
CCN(CC(=O)Nc1ccc(NC(C)=O)cc1)C(=O)c1cc(-c2ccccc2Cl)nc2ccccc12	nt	nt	71.9	39.3	nt
Cc1cccc(N2CCN(C(=O)COc3noc4nc(C)cc(C)c34)CC2C)c1 (centres undefined)	nt	nt	i	i	nt
Cc1nn(-c2ccccc2)c(Cl)c1CN(C(=O)CCl)c1cccc2ccccc12	i	i	50.5	i	i
CC(C(=O)O)n1c2ccccc2c2cnn(C)c(=O)c21 (centres undefined)	i	i	i	i	i
OCCN1CCN(c2ncnc3c2c(-c2ccccc2)cn3-c2ccc(Br)cc2)CC1	i	i	i	i	i
Cc1nc(-c2cccc(NC(=O)c3cccc(S(=O)(=O)N4CCCC4)c3)c2)cs1	i	nt	53.4	i	nt
Cc1ccc(-c2nc(Nc3ccc(N4CCOCC4)cc3)c3ccccc3n2)cc1	i	+	i	i	i
C=CC[C@H](CC(=O)N(CCO)Cc1ccccc1)C(=O)N[C@H](COC(=O)[C@@H](CC=C)Cc1ccc(F)cc1)Cc1ccccc1	i	nt	52.1	i	nt
Cc1cc(S(=O)(=O)c2ccc(Cl)cc2)nc(S(=O)(=O)c2ccc(Cl)cc2)c1C#N	nt	nt	68	i	nt
Cc1ccc(/C=C/C(=O)O)cc1S(=O)(=O)N1CCc2ccccc2C1	i	i	i	i	i
COc1cc(/C=N/NC(=O)c2ccncc2)ccc1OC(=O)c1cc(OC)c(OC)c(OC)c1	i	+	i	i	i
COc1cc(/C=C2\SC(=S)N(CCC(=O)Nc3ccccc3)C2=O)cc(OC)c1OC	i	i	i	i	i
SMILES	VLA-4 inh	Rce1 inh	TAAR1 antagonist	TAAR1 agonist	Platelet DG rel
Cc1ccc(-c2cc3cccc[n+]3cc2-c2ccc(C)cc2)cc1	i	+	i	i	i
Cc1ccc2nc(SCc3cn4cccnc4n3)[nH]c2c1	i	i	i	i	i
COc1ccc(-n2nc(C(=O)NCC(=O)N3CCN(Cc4ccccc4)CC3)c3ccccc3c2=O)cc1	i	+	i	i	i
C#Cc1ccc([C@@H]2C=C(C(=O)NCc3ccccc3)O[C@H](OCc3ccc(CO)cc3)C2)cc1	i	i	51	i	i
COc1cccc(CNC(=O)C2CCCN(c3nn4c(=O)cc(C)nc4s3)C2)c1 (centres undefined)	i	nt	i	i	nt
CCCN1CCN(CC(=O)NCC(=O)Nc2cccc(C)c2C)CC1	nt	nt	i	i	nt
O=C(NCCOc1ccccc1)c1ccccc1[N+](=O)[O-]	i	i	i	i	i
CCC1(C)Cc2ccccc2C(=S)N1 (centres undefined)	i	nt	i	i	i
O=C(NCCOc1ccccc1)c1cc(C(=O)NCCOc2ccccc2)cc([N+](=O)[O-])c1	i	i	66	i	i
CC1Cc2cc(-c3csc(NC(=O)Cc4ccccc4)n3)ccc2N1S(C)(=O)=O (centres undefined)	i	i	54	i	i
COc1ccccc1NS(=O)(=O)c1cccc(NC(=O)c2cncc(Br)c2)c1	i	nt	51	i	nt
Cc1ccccc1CN(C)Cc1cc(=O)oc2c(C)c(C)ccc12	i	i	51	i	i
CCc1nnc(NC(=O)C2c3ccccc3Oc3ccccc32)s1	i	i	i	51.2	i
COc1cc([N+](=O)[O-])ccc1NC(=S)Nn1cnnc1	i	i	i	i	i
COc1ccc(-n2nc(C(=O)NCC(=O)N(C)Cc3ccccc3)c3ccccc3c2=O)cc1	i	+	i	i	i
COc1ccnc(CS(=O)c2nc3cc(OC(F)F)ccc3[nH]2)c1OC (centres undefined)	i	i	nt	nt	i
Cc1cc(NC(=O)c2cc3ccccc3o2)ccc1NC(=O)c1ccccc1	i	i	i	i	i
COc1cccc(C2c3[nH]c4ccccc4c3C[C@H]3C(=O)N(c4ccccc4C(=O)N4CCCC4C(=O)O)C(=O)N23)c1 (some centres undefined)	i	i	i	i	i
NC(CO)c1csc(NC(=O)Nc2cccc(Cl)c2)n1 (centres undefined)	nt	nt	i	i	nt
O=C(CCN1C(=O)/C(=C\c2cccs2)SC1=S)Nc1ccccn1	i	i	i	44.3	i
Cc1cc([N+](=O)[O-])nn1CC(=O)NCc1nc2ccccc2[nH]1	i	nt	i	i	i
CCn1c(O)c(N=Nc2ccc3ccccc3n2)c2ccccc21	i	i	i	i	i
O=C(CCC(=O)c1ccc(Oc2ccccc2)cc1)Nc1ccc(C(=O)O)cc1	i	i	i	i	i
COc1ccc(C2NCCc3c2[nH]c2ccccc32)cc1CN1CCc2cc(OC)c(OC)cc2C1C (centres undefined)	nt	i	nt	nt	i
CCOC(=O)CC1=CCc2c1ccc(OC)c2OC	nt	nt	i	i	nt
O=[N+]([O-])c1ccc(C2=NN(c3ccccc3)C(c3ccco3)C2)cc1 (centres undefined)	nt	i	61	89	i
COc1ccccc1NS(=O)(=O)c1cc(NC(=O)c2ccc(Cl)nc2)ccc1Cl	i	i	56	i	i
